The source made the active and inactive calls. No cut-off for these calls is given here.
How the values were obtained:
[1] = system: B16-F10; experiment: Antimelanogenic activity in alpha-MSH-stimulated mouse B16F10 cells assessed as reduction in melanin content at 25 uM treated at 24 hrs post alpha-MSH stimulation and measured after 24 hrs relative to control; assay type: functional; set-up: scale not given: the % may be the effect or the level left
How it was run: (§1)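 Cells grown in 24-well plates for 24 h, then stimulated with 1 µM α-MSH and treated with 0, 5, 10 or 25 µM test agent (kojic acid 25 µM as reference) for 24 h. Washed with PBS, melanin dissolved in 200 µL 1N NaOH, absorbance read at 405 nm. Triplicate; means ± SEM, one-way ANOVA with Tukey's test.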

[2] = target: T1, Tyrosinase (Agaricus bisporus) (UniProt O42713); details: at 25 µM
T1 sequence (whole entry): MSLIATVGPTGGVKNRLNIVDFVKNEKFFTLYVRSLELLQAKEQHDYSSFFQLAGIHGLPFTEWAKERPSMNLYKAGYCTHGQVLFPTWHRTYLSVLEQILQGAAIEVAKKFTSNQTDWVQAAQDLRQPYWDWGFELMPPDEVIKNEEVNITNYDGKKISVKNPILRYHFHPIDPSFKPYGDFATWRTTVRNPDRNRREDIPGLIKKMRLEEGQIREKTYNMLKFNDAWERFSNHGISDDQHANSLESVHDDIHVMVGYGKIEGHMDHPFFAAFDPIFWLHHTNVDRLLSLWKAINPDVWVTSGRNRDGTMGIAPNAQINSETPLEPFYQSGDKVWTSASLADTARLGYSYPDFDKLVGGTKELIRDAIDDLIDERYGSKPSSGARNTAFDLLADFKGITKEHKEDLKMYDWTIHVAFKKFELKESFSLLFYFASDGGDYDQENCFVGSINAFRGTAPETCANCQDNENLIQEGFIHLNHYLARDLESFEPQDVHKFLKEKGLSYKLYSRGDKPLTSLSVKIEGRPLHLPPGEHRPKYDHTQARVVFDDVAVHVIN

[3] = target: T2, Tyrosinase (Mus musculus) (UniProt P11344); experiment: Inhibition of tyrosinase in alpha-MSH-stimulated mouse B16F10 cells assessed as reduction in dopachrome production using L-DOPA as substrate measured after 24 hrs by spectrophotometric method
T2 sequence (whole entry): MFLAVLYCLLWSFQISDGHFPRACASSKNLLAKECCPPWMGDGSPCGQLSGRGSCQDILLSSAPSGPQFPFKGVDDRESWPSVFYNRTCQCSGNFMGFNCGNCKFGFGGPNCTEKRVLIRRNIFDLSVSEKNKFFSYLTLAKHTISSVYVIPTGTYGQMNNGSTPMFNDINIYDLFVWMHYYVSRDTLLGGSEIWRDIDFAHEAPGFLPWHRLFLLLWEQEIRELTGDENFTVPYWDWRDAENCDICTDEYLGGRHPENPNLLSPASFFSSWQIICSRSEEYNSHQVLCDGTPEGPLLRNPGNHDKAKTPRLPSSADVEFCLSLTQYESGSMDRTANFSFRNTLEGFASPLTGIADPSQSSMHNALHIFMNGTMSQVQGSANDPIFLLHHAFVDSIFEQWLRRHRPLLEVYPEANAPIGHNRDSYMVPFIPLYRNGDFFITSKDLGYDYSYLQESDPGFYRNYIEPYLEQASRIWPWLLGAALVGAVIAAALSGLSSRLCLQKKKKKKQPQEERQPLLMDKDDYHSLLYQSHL
How it was run: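 B16F10 cells activated with 1 µM α-MSH, then given 0, 5, 10 or 25 µM test agent or 25 µM kojic acid for 24 h. Cells washed with PBS and lysed in 50 mM PBS pH 6.8 with 0.1 mM PMSF and 1% Triton X-100. Lysate frozen at -80 °C for 30 min, spun 12,000 rpm 30 min at 4 °C. Supernatant (80 µL) mixed with 20 µL 10 mM L-dopa, 37 °C for 30 min, OD read at 500 nm. Triplicate.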

[4] = system: B16-F10; experiment: Antimelanogenic activity in alpha-MSH-stimulated mouse B16F10 cells assessed as reduction in melanin content treated at 24 hrs post alpha-MSH stimulation and measured after 24 hrs; assay type: functional, cell-based; how it was run: as §1
[5] = system: B16-F10; experiment: Cytotoxicity against mouse B16F10 cells assessed as reduction in cell viability at 5 to 25 uM after 24 hrs by WST8 assay; assay type: cell-based; details: b16-f10, 24 h
How it was run: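 Murine B16F10 cells in DMEM with 10% FBS and penicillin/streptomycin at 37 °C, 5% CO2, in 96-well plates. Pre-cultured cells exposed to 0, 5, 10 or 25 µM for 24 h. WST-8 reagent then added for 30 min to 2 h, absorbance read at 450 nm, viability given as % of control. Triplicate; means ± SEM.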

[6] = target: T1, Tyrosinase (Agaricus bisporus); experiment: Competitive inhibition of mushroom tyrosinase at 10 to 40 nM using varying levels of L-tyrosine as substrate by Lineweaver-Burk plot analysis
How it was run: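 Mushroom tyrosinase (200 units) with inhibitor at 10, 20 and 40 nM and L-tyrosine 0.03125 to 16 mM, in 50 mM potassium phosphate pH 6.5. Initial dopachrome formation rate taken as ΔOD475/min. Km and Vmax from Lineweaver–Burk plots (1/V vs 1/[S]); Ki from modified Michaelis–Menten equation. Triplicate.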

[7] = target: T1, Tyrosinase (Agaricus bisporus); experiment: Potency index, ratio of compound effect to kojic acid effect for inhibition of mushroom tyrosinase at 25 uM using L-tyrosine as substrate
[8] = target: T3, Tyrosinase (Agaricus bisporus, UniProt O42713); experiment: Inhibition of mushroom tyrosinase using L-tyrosine as substrate incubated for 30 mins by spectrophotometric method
T3 sequence (O42713 whole entry): T1 sequence (whole entry)
How it was run: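 Mushroom tyrosinase with test sample (final 25 µM) in substrate mix of 14.7 mM potassium phosphate buffer and 293 µM L-tyrosine (1:1, v/v), incubated 30 min at 37 °C. Dopachrome absorbance read at 450 nm; % inhibition calculated against untreated control. Kojic acid 25 µM and arbutin 400 µM as positive controls. Triplicate; means ± SEM.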

O=c1cc(CO)occ1O [KOJIC ACID]
Activity [1]: 44.26%

CCN(CC)C(=O)/C=C/c1ccc(OC)c(O)c1
inhibition [2]: 20.7%

O=C(/C=C/c1ccc(O)cc1O)Nc1ccccc1
inhibition [3]: Dose-dependent effect
Activity [4]: Dose-dependent effect
Activity [5]: Non-Toxic
Activity [1]: 63.97%
inhibition [6]: Active
Ratio [7]: 3
IC50 [8]: 25.6 nM

O=C1CC(c2ccc(O)cc2)c2ccccc2N1 (configuration not stated)
inhibition [2]: inactive

CCN(CC)C(=O)/C=C/c1ccc(O)cc1O
inhibition [2]: 96.2%
inhibition [3]: Dose-dependent effect
Activity [4]: Dose-dependent effect
Activity [5]: Non-Toxic
Activity [1]: 78.07%
inhibition [6]: Active
Ratio [7]: 3
IC50 [8]: 11.2 nM

COc1ccc(C2CC(=O)Nc3ccccc32)cc1O (configuration not stated)
inhibition [2]: 25.9%

O=C(/C=C/c1ccc(O)cc1O)NCc1ccccc1
inhibition [2]: 85.4%
inhibition [3]: Dose-dependent effect
Activity [4]: Dose-dependent effect
Activity [5]: Non-Toxic
Activity [1]: 65.84%
Ratio [7]: 3

O=C(/C=C/c1ccc(O)cc1)NCc1ccccc1
inhibition [2]: inactive

COc1cc(C2CC(=O)Nc3ccccc32)ccc1O (configuration not stated)
inhibition [2]: inactive

COc1cc(/C=C/C(=O)NCc2ccccc2)ccc1O
inhibition [2]: 82.9%
inhibition [3]: Dose-dependent effect
Activity [4]: Dose-dependent effect
Activity [5]: Non-Toxic
Activity [1]: 80.43%
Ratio [7]: 3

COc1ccc(/C=C/C(=O)Nc2ccccc2)cc1O
inhibition [2]: 29.7%

O=C1CC(c2ccc(O)c(O)c2)c2ccccc2N1 (configuration not stated)
inhibition [2]: inactive

CCN(CC)C(=O)/C=C/c1ccc(O)c(OC)c1
inhibition [2]: 61.9%

COc1ccc(/C=C/C(=O)NCc2ccccc2)cc1O
inhibition [2]: 31.5%

O=C(/C=C/c1ccc(O)c(O)c1)Nc1ccccc1
inhibition [2]: inactive

O=C(/C=C/c1ccc(O)c(O)c1)NCc1ccccc1
inhibition [2]: 10%

CCN(CC)C(=O)/C=C/c1ccc(O)c(O)c1
inhibition [2]: inactive

CCN(CC)C(=O)/C=C/c1ccc(O)cc1
inhibition [2]: inactive

COc1cc(/C=C/C(=O)Nc2ccccc2)ccc1O
inhibition [2]: 59%
